Reference: ChEMBL document CHEMBL1629517, “Molecular properties prediction, synthesis and antimicrobial activity of some newer oxadiazole derivatives” (2010)
≈ marks a conversion by molar mass, not a printed value.

Key:
Escherichia coli [1] = assay: Antibacterial activity against Escherichia coli ATCC 25922 after 18 to 24 hrs; type: functional
Staphylococcus aureus [2] = assay: Antibacterial activity against Staphylococcus aureus ATCC 25923 at 200 ug/ml after 24 hrs by disc-diffusion method; type: functional; settings: ATCC 25923, 24 h, read-out: IZ
Pseudomonas aeruginosa [3] = assay: Antibacterial activity against Pseudomonas aeruginosa ATCC 27853 at 200 ug/ml after 24 hrs by disc-diffusion method; type: functional; settings: ATCC 27853, 24 h, read-out: IZ
Escherichia coli [4] = assay: Antibacterial activity against Escherichia coli ATCC 25922 at 100 ug/ml after 24 hrs by disc-diffusion method; type: functional; settings: ATCC 25922, 24 h, read-out: IZ
Aspergillus niger [5] = assay: Antifungal activity against Aspergillus niger after 48 hrs; type: functional
Escherichia coli [6] = assay: Antibacterial activity against Escherichia coli ATCC 25922 at 200 ug/ml after 24 hrs by disc-diffusion method; type: functional; settings: ATCC 25922, 24 h, read-out: IZ
Aspergillus niger [7] = assay: Antifungal activity against Aspergillus niger at 200 ug/ml after 48 hrs by agar diffusion method; type: functional; settings: read-out: IZ
How it was run: (§1)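 Agar well diffusion on Sabouraud agar (peptone 1 g, D-glucose 4 g, agar 2 g per 100 ml water, pH 5.7). Plates were lawned with a saline suspension of spores, excess was decanted, and plates were dried 1 h at 37 °C. Compounds in DMSO went into punched wells, and inhibition zones were measured against controls, with voriconazole as standard.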

Bacillus subtilis [8] = assay: Antibacterial activity against Bacillus subtilis ATCC 6633 after 18 to 24 hrs; type: functional
Escherichia coli [9] = assay: Antibacterial activity against Escherichia coli ATCC 25922 after 24 hrs by broth dilution technique; type: functional; settings: ATCC 25922, 24 h
How it was run: (§2)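 MIC by broth dilution: nutrient broth containing logarithmic two-fold serial dilutions of compound was inoculated with about 5 × 10⁵ c.f.u. of actively dividing bacteria.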

Aspergillus niger [10] = assay: Antifungal activity against Aspergillus niger at 100 ug/ml after 3 to 4 days by agar diffusion method; settings: read-out: IZ
Bacillus subtilis [11] = assay: Antibacterial activity against Bacillus subtilis ATCC 6633 after 24 hrs by broth dilution technique; type: functional; settings: ATCC 6633, 24 h; how it was run: as §2
Candida albicans [12] = assay: Antifungal activity against Candida albicans after 48 hrs; type: functional
Staphylococcus aureus [13] = assay: Antibacterial activity against Staphylococcus aureus ATCC 25923 at 100 ug/ml after 24 hrs by disc-diffusion method; type: functional; settings: ATCC 25923, 24 h, read-out: IZ
Candida albicans [14] = assay: Antifungal activity against Candida albicans at 200 ug/ml after 48 hrs by agar diffusion method; type: functional; settings: read-out: IZ; how it was run: as §1
Pseudomonas aeruginosa [15] = assay: Antibacterial activity against Pseudomonas aeruginosa ATCC 27853 at 100 ug/ml after 24 hrs by disc-diffusion method; type: functional; settings: ATCC 27853, 24 h, read-out: IZ
Staphylococcus aureus [16] = assay: Antibacterial activity against Staphylococcus aureus ATCC 25923 after 24 hrs by broth dilution technique; type: functional; settings: ATCC 25923, 24 h; how it was run: as §2
Pseudomonas aeruginosa [17] = assay: Antibacterial activity against Pseudomonas aeruginosa ATCC 27853 after 24 hrs by broth dilution technique; type: functional; settings: ATCC 27853, 24 h; how it was run: as §2
Candida albicans [18] = assay: Antifungal activity against Candida albicans at 100 ug/ml after 48 hrs by agar diffusion method; type: functional; settings: read-out: IZ; how it was run: as §1
Staphylococcus aureus [19] = assay: Antibacterial activity against Staphylococcus aureus ATCC 25923 after 18 to 24 hrs; type: functional
Bacillus subtilis [20] = assay: Antibacterial activity against Bacillus subtilis ATCC 6633 at 100 ug/ml after 24 hrs by disc-diffusion method; type: functional; settings: ATCC 6633, 24 h, read-out: IZ
Bacillus subtilis [21] = assay: Antibacterial activity against Bacillus subtilis ATCC 6633 at 200 ug/ml after 24 hrs by disc-diffusion method; type: functional; settings: ATCC 6633, 24 h, read-out: IZ
Pseudomonas aeruginosa [22] = assay: Antibacterial activity against Pseudomonas aeruginosa ATCC 27853 after 18 to 24 hrs; type: functional

Structure (SMILES) | MBC (Escherichia coli [1]) [µg/mL] | zone of inhibition at 200 µg/mL (Staphylococcus aureus [2]) [mm] | zone of inhibition at 200 µg/mL (Pseudomonas aeruginosa [3]) [mm] | zone of inhibition at 100 µg/mL (Escherichia coli [4]) [mm] | zone of inhibition at 200 µg/mL (Escherichia coli [6]) [mm] | zone of inhibition at 200 µg/mL (Aspergillus niger [7]) [mm] | MBC (Bacillus subtilis [8]) [µg/mL] | MIC (Escherichia coli [9]) [µg/mL] | zone of inhibition at 100 µg/mL (Aspergillus niger [10]) [mm] | MIC (Bacillus subtilis [11]) [µg/mL] | zone of inhibition at 100 µg/mL (Staphylococcus aureus [13]) [mm] | zone of inhibition at 200 µg/mL (Candida albicans [14]) [mm] | zone of inhibition at 100 µg/mL (Pseudomonas aeruginosa [15]) [mm] | MIC (Staphylococcus aureus [16]) [µg/mL] | MIC (Pseudomonas aeruginosa [17]) [µg/mL] | zone of inhibition at 100 µg/mL (Candida albicans [18]) [mm] | MBC (Staphylococcus aureus [19]) [µg/mL] | zone of inhibition at 100 µg/mL (Bacillus subtilis [20]) [mm] | zone of inhibition at 200 µg/mL (Bacillus subtilis [21]) [mm] | MBC (Pseudomonas aeruginosa [22]) [µg/mL] | also measured
COc1cc(/C=C/C(=O)c2ccccc2)ccc1OCc1nnc(-c2ccccc2)o1 | 25 (≈ 60.6 µM) | 18 | 25 | 19 | 20 | 25 | 50 (≈ 121 µM) | 12.5 (≈ 30.3 µM) | 21 | 25 (≈ 60.6 µM) | 16 | 18 | 23 | 12.5 (≈ 30.3 µM) | 25 (≈ 60.6 µM) | 16 | 50 (≈ 121 µM) | 13 | 14 | 50 (≈ 121 µM) | MFC (Aspergillus niger [5]): 25 µg/mL (≈ 60.6 µM); MIC (Aspergillus niger [5]): 12.5 µg/mL (≈ 30.3 µM); MFC (Candida albicans [12]): 25 µg/mL (≈ 60.6 µM); MIC (Candida albicans [12]): 12.5 µg/mL (≈ 30.3 µM)
COc1cc(/C=C/C(=O)c2ccccc2)ccc1OCc1nnc(-c2ccc(Cl)cc2)o1 | 25 (≈ 55.9 µM) | 14 | 22 | 16 | 18 | 20 | 12.5 (≈ 28 µM) | 12.5 (≈ 28 µM) | 18 | 6 (≈ 13.4 µM) | 12 | 15 | 19 | 12.5 (≈ 28 µM) | 25 (≈ 55.9 µM) | 12 | 25 (≈ 55.9 µM) | 9 | 11 | 50 (≈ 112 µM) | MFC (Aspergillus niger [5]): 25 µg/mL (≈ 55.9 µM); MIC (Aspergillus niger [5]): 12.5 µg/mL (≈ 28 µM); MFC (Candida albicans [12]): 50 µg/mL (≈ 112 µM); MIC (Candida albicans [12]): 25 µg/mL (≈ 55.9 µM)
COc1cc(/C=C/C(=O)c2ccccc2)ccc1OCc1nnc(-c2ccc(C)cc2)o1 | 25 (≈ 58.6 µM) | 16 | 25 | 19 | 21 | 22 | 12.5 (≈ 29.3 µM) | 6 (≈ 14.1 µM) | 20 | 6 (≈ 14.1 µM) | 15 | 16 | 23 | 6 (≈ 14.1 µM) | 12.5 (≈ 29.3 µM) | 15 | 25 (≈ 58.6 µM) | 12 | 14 | 50 (≈ 117 µM) | MFC (Candida albicans [12]): 25 µg/mL (≈ 58.6 µM); MIC (Candida albicans [12]): 12.5 µg/mL (≈ 29.3 µM)
COc1cc(/C=C/C(=O)c2ccccc2)ccc1OCc1nnc(-c2ccccc2O)o1 | 12.5 (≈ 29.2 µM) | 19 | 27 | 20 | 22 | 25 | 12.5 (≈ 29.2 µM) | 6 (≈ 14 µM) | 22 | 6 (≈ 14 µM) | 17 | 20 | 25 | 6 (≈ 14 µM) | 6 (≈ 14 µM) | 18 | 12.5 (≈ 29.2 µM) | 15 | 16 | 12.5 (≈ 29.2 µM) | MFC (Aspergillus niger [5]): 12.5 µg/mL (≈ 29.2 µM); MIC (Aspergillus niger [5]): 6 µg/mL (≈ 14 µM); MFC (Candida albicans [12]): 12.5 µg/mL (≈ 29.2 µM); MIC (Candida albicans [12]): 6 µg/mL (≈ 14 µM)
COc1cc(/C=C/C(=O)c2ccccc2)ccc1OCc1nnc(COc2ccccc2)o1 | 12.5 (≈ 28.3 µM) | 17 | 24 | 18 | 20 | 25 | 25 (≈ 56.5 µM) | 12.5 (≈ 28.3 µM) | 22 | 12.5 (≈ 28.3 µM) | 15 | 18 | 23 | 6 (≈ 13.6 µM) | 12.5 (≈ 28.3 µM) | 16 | 12.5 (≈ 28.3 µM) | 12 | 14 | 25 (≈ 56.5 µM) | MFC (Aspergillus niger [5]): 12.5 µg/mL (≈ 28.3 µM); MIC (Aspergillus niger [5]): 6 µg/mL (≈ 13.6 µM); MFC (Candida albicans [12]): 25 µg/mL (≈ 56.5 µM); MIC (Candida albicans [12]): 12.5 µg/mL (≈ 28.3 µM)
COc1ccc(C(=O)/C=C/c2ccc(OCc3nnc(-c4ccc(Cl)cc4)o3)c(OC)c2)cc1 | 100 (≈ 210 µM) | 15 | 24 | 17 | 19 | 21 | 50 (≈ 105 µM) | 12.5 (≈ 26.2 µM) | 19 | 12.5 (≈ 26.2 µM) | 14 | 17 | 22 | 12.5 (≈ 26.2 µM) | 12.5 (≈ 26.2 µM) | 16 | 50 (≈ 105 µM) | 12 | 13 | 100 (≈ 210 µM) | MFC (Aspergillus niger [5]): 50 µg/mL (≈ 105 µM); MIC (Aspergillus niger [5]): 12.5 µg/mL (≈ 26.2 µM)
COc1cc(/C=C/C(=O)c2ccc(O)cc2)ccc1OCc1nnc(-c2ccc(Cl)cc2)o1 | 50 (≈ 108 µM) | 15 | 23 | 16 | 18 | 21 | 25 (≈ 54 µM) | 25 (≈ 54 µM) | 18 | 12.5 (≈ 27 µM) | 13 | 17 | 22 | 25 (≈ 54 µM) | 25 (≈ 54 µM) | 14 | 100 (≈ 216 µM) | 11 | 13 | 100 (≈ 216 µM) | MFC (Candida albicans [12]): 25 µg/mL (≈ 54 µM); MIC (Candida albicans [12]): 12.5 µg/mL (≈ 27 µM)
COc1cc(/C=C/C(=O)c2ccc(O)cc2)ccc1OCc1nnc(-c2ccc([N+](=O)[O-])cc2)o1 | 100 (≈ 211 µM) | 13 | 23 | 15 | 17 | 19 | 50 (≈ 106 µM) | 50 (≈ 106 µM) | 17 | 12.5 (≈ 26.4 µM) | 12 | 15 | 21 | 25 (≈ 52.8 µM) | 12.5 (≈ 26.4 µM) | 13 | 50 (≈ 106 µM) | 10 | 11 | 100 (≈ 211 µM) | MFC (Aspergillus niger [5]): 100 µg/mL (≈ 211 µM); MIC (Aspergillus niger [5]): 25 µg/mL (≈ 52.8 µM)
COc1cc(/C=C/C(=O)c2ccc(O)cc2)ccc1OCc1nnc(-c2ccc(C)cc2)o1 | 25 (≈ 56.5 µM) | 17 | 25 | 19 | 20 | 23 | 25 (≈ 56.5 µM) | 12.5 (≈ 28.3 µM) | 20 | 12.5 (≈ 28.3 µM) | 15 | 17 | 23 | 25 (≈ 56.5 µM) | 25 (≈ 56.5 µM) | 15 | 50 (≈ 113 µM) | 12 | 14 | 100 (≈ 226 µM) | MFC (Candida albicans [12]): 100 µg/mL (≈ 226 µM); MIC (Candida albicans [12]): 25 µg/mL (≈ 56.5 µM)
O=C(O)c1cn(C2CC2)c2cc(N3CCNCC3)c(F)cc2c1=O [CIPROFLOXACIN] | 12.5 (≈ 37.7 µM) | 24 | 33 | – | 27 | – | 12.5 (≈ 37.7 µM) | 6 (≈ 18.1 µM) | – | 6 (≈ 18.1 µM) | 23 | – | 32 | 6 (≈ 18.1 µM) | 6 (≈ 18.1 µM) | – | 12.5 (≈ 37.7 µM) | 21 | 22 | 12.5 (≈ 37.7 µM) | –
C[C@@H](c1ncncc1F)[C@](O)(Cn1cncn1)c1ccc(F)cc1F [VORICONAZOLE] | – | – | – | – | – | 30 | – | – | 28 | – | – | 26 | – | – | – | 24 | – | – | – | – | MFC (Aspergillus niger [5]): 12.5 µg/mL (≈ 35.8 µM); MIC (Aspergillus niger [5]): 6 µg/mL (≈ 17.2 µM); MFC (Candida albicans [12]): 12.5 µg/mL (≈ 35.8 µM); MIC (Candida albicans [12]): 6 µg/mL (≈ 17.2 µM)
